Data taken from ChEMBL document CHEMBL1128270 (J Med Chem, 1995).

How the values were obtained:
[1] = target: T1, 5-hydroxytryptamine receptor 1A (Rattus norvegicus, UniProt P19327); assay: In vitro binding affinity measured on serotonin 5-hydroxytryptamine 1A receptor using [3H]8-OH-DPAT as radioligand.
T1 sequence (P19327 whole entry): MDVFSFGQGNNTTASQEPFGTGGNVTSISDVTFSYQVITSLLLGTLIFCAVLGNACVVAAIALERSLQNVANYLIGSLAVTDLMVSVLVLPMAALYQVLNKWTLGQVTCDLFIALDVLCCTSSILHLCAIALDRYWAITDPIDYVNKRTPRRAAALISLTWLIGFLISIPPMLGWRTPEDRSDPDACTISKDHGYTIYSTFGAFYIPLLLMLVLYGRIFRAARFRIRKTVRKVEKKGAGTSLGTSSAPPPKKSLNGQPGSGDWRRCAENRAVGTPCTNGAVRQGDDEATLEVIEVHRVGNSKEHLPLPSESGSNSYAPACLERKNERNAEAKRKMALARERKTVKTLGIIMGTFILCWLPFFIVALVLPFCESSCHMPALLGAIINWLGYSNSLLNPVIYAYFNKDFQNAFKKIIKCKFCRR

[2] = target: Serotonin 2 (5-HT2) receptor (Rattus norvegicus, UniProt P30994+P08909+P14842); assay: In vitro binding affinity measured on serotonin 5-hydroxytryptamine 2 receptor using [3H]ketanserin as radioligand.; type: protein assay
[3] = target: T2, Adrenergic receptor alpha-1 (Rattus norvegicus, UniProt P15823+P23944+P43140); assay: In vitro binding affinity measured on alpha-1 adrenergic receptor using [3H]prazosin as radioligand.; type: protein assay
T2 sequence (P15823 whole entry): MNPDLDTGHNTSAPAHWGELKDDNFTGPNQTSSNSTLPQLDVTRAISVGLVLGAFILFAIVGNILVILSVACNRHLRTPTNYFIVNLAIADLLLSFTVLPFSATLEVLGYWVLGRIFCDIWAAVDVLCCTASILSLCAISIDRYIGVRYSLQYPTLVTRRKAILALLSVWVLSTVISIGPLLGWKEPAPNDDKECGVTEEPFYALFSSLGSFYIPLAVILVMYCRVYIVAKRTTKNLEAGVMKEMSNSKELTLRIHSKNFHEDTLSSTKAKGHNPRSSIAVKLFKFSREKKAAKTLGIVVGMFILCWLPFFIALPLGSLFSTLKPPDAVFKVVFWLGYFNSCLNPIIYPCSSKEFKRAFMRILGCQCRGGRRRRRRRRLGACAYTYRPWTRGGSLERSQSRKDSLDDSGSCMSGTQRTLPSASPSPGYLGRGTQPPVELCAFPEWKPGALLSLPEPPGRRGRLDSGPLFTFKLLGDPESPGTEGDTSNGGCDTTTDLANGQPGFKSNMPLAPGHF
T2 sequence (P23944 whole entry): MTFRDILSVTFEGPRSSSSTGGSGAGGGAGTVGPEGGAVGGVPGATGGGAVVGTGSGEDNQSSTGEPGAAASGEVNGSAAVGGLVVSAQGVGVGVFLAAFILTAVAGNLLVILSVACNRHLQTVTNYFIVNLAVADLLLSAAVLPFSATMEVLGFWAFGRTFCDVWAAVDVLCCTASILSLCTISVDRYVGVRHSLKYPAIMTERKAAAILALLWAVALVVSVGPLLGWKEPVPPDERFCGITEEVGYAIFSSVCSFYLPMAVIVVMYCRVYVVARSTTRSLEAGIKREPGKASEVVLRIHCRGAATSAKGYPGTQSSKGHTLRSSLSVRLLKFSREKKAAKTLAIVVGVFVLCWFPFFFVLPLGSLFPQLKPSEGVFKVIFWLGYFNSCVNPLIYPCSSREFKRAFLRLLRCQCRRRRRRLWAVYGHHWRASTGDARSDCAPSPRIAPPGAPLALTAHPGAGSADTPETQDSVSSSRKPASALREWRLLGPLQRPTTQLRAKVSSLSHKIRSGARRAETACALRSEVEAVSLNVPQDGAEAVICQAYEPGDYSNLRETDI
T2 sequence (P43140 whole entry): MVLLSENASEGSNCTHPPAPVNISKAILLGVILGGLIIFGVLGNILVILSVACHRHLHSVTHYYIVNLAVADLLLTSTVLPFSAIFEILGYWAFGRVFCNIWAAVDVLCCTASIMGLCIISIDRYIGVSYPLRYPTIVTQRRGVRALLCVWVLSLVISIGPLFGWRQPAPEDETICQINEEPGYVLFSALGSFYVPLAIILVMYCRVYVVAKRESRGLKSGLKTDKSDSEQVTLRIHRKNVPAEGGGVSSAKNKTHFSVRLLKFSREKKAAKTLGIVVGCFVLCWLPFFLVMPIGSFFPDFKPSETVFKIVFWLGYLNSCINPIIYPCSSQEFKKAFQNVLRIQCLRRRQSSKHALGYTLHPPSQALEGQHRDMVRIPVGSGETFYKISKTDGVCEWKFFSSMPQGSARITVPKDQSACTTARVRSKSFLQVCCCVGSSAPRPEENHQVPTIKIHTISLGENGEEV

D(2) dopamine receptor = D(2) dopamine receptor (Rattus norvegicus, UniProt P61169); assay: In vitro binding affinity measured on dopamine receptor D2 using [3H]spiroperidol as radioligand.
Method in brief: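 IC50 came from 7–9 drug concentrations in triplicate, over 2–4 independent experiments, analysed with EBDA. Specific binding exceeded 75% of total.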

Cavia porcellus = species: Cavia porcellus; assay: Selectivity as the ratio of IC50 value against sigma receptor to that of 5-HT1A receptor.
Method in brief: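 Ratio of the σ IC50 to the 5-HT1A IC50. For σ, a P2 membrane fraction was prepared from whole male guinea pig brain without cerebellum in 50 mM Tris-HCl pH 7.4. [3H]DTG was 0.90 nM final, incubated 90 min at 25 °C, then filtered and counted. IC50 values came from 7–9 concentrations in triplicate (EBDA).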

[4] = Selectivity ratio of IC50 value against D-2 receptor to that of 5-HT1A receptor.
Method in brief: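 Ratio of the D-2 IC50 to the 5-HT1A IC50. […] Each IC50 came from 7–9 concentrations in triplicate over 2–4 experiments (EBDA).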

[5] = target: Serotonin 1a (5-HT1a) receptor/Adrenergic receptor alpha-1 (Rattus norvegicus) (UniProt P15823+P23944+P43140+P19327); assay: Selectivity ratio of IC50 value against alpha-1 receptor to that of 5-HT1A receptor.; type: protein assay
Method in brief: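 Ratio of the α1 IC50 to the 5-HT1A IC50 ([3H]-8-OH-DPAT, rat cortex). For α1, male Sprague-Dawley rat cortex membranes were prepared in 50 mM Tris-HCl pH 7.7 with 10 μM pargyline and 0.1% ascorbate.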

Chain of D(2) dopamine receptor (P61169 whole entry): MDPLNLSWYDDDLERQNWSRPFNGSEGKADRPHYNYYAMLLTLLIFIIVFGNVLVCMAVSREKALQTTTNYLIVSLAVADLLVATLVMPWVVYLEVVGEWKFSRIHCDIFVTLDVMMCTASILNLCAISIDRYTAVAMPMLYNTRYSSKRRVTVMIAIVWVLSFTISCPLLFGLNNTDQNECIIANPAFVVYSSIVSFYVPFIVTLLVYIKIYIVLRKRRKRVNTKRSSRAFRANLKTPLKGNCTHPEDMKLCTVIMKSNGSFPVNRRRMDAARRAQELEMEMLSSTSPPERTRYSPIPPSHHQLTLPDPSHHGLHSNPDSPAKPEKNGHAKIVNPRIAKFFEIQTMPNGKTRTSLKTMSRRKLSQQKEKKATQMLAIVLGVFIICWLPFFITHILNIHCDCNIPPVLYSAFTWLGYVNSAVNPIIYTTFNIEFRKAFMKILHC

| IC50 [1] | IC50 [2] | IC50 [3] | IC50 (D(2) dopamine receptor) | Selectivity (Cavia porcellus) | Selectivity [4] | Selectivity [5] | Structure (SMILES) |
| --- | --- | --- | --- | --- | --- | --- | --- |
| 0.36 nM | 170 nM | 78.8 nM | 96.7 nM | – | – | – | COc1cccc2c1CCCC2CCCN1CCN(c2ccccc2)CC1 (configuration not stated) |
| 3.38 nM | 288 nM | 261 nM | 328 nM | 37 | 97 | 77 | COc1ccc2c(c1)C(CCCN1CCN(c3ccccn3)CC1)CCC2 (configuration not stated) |
| 1.84 nM | 147 nM | 3.6 nM | 12.7 nM | 30 | 6.9 | 2 | COc1ccccc1N1CCN(CC/C=C2\CCCc3ccccc32)CC1 |
| 13 nM | – | 96.2 nM | 5920 nM | – | 455 | 7.4 | COc1ccccc1N1CCN(CCCCC2=CCCc3c(OC)cccc32)CC1 |
| 1.4 nM | 205 nM | 123 nM | 119 nM | – | – | – | COc1cccc2c1CCC=C2CCCN1CCN(c2ccccn2)CC1 |
| 1.08 nM | – | 120 nM | 7.83 nM | – | 7.3 | 111 | COc1ccccc1N1CCN(CCSC2CCCc3c(OC)cccc32)CC1 (configuration not stated) |
| 1.13 nM | 147 nM | 1.26 nM | 24.1 nM | – | – | – | COc1ccccc1N1CCN(CCCC2CCCc3ccsc32)CC1 (configuration not stated) |
| 2 nM | 391 nM | 24.5 nM | 90.6 nM | 114 | 45 | 12 | COc1ccc2c(c1)C(CCCN1CCN(c3ccccc3OC)CC1)=CCC2 |
| 0.39 nM | 155 nM | 0.14 nM | 24.7 nM | – | 63 | 0.36 | COc1ccccc1N1CCN(CCCC2CCCc3ccccc32)CC1 (configuration not stated) |
| 146 nM | – | 7170 nM | 472 nM | – | 3.2 | 49 | COc1cccc2c1CCCC2CCCN1CCN(c2cccc(C(F)(F)F)c2)CC1 (configuration not stated) |
| 8.83 nM | 329 nM | 78.5 nM | 50.9 nM | – | – | – | COc1ccc2c(c1)C(CCCCN1CCN(c3ccccc3OC)CC1)CCC2 (configuration not stated) |
| 0.58 nM | 331 nM | 31.4 nM | 177 nM | – | – | – | COc1cccc2c1CCCC2CCCN1CCN(c2ccccn2)CC1 (configuration not stated) |
| 63.6 nM | 146 nM | 152 nM | 778 nM | 3.9 | 12 | 2.4 | COc1ccc2c(c1)C(CCCN1CCN(c3ccccn3)CC1)=CCC2 |
| – | 204 nM | 49 nM | 303 nM | – | – | – | COc1cccc2c1CCC=C2CCCN1CCN(c2ccccc2)CC1 |
